Results gathered from unrelated publications.
Each line is one published result; the experiments were not run side by side.
HRH3: Histamine H3 receptor (HRH3, Homo sapiens, UniProt Q9Y5N1)
SLC10A2: Ileal sodium/bile acid cotransporter (SLC10A2, Homo sapiens, UniProt Q12908)
DRD5: D(1B) dopamine receptor (DRD5, Homo sapiens, UniProt P21918)
Hypoxanthine-guanine-xanthine phosphoribosyltransferase: Hypoxanthine-guanine-xanthine phosphoribosyltransferase (Plasmodium falciparum, UniProt P20035)
WDR5: WD repeat-containing protein 5 (WDR5, Homo sapiens, UniProt P61964)
CYP1B1: Cytochrome P450 1B1 (CYP1B1, Homo sapiens, UniProt Q16678)
PDEB1: Class 1 phosphodiesterase PDEB1 (PDEB1, Trypanosoma brucei, UniProt Q8WQX9)

| SMILES | target | test | conditions | Ki |
| --- | --- | --- | --- | --- |
| CN(C)c1ccc(/C=C/C=C2\CCc3ccc(OCc4ccc(OCCCN5CCCCC5)cc4)cc3C2=O)cc1 | HRH3 | ligand displacement, radioligand | cell membranes | 0.087 µM |
| CC(C(=O)O)c1cccc(C(=O)c2ccccc2)c1 (stereo not drawn) | SLC10A2 | transporter uptake, inhibitor | – | 178 µM |
| CCCCCCCC/C=C\CCCCCCCC(=O)NC(CO)(CO)CO | DRD5 | ligand displacement, radioligand | – | > 10 µM |
| COc1ccc2c(c1)C(=O)N(CCCN1CCN(c3ccccc3OC)CC1)C2 | DRD5 | ligand displacement, radioligand | – | 8.29 µM |
| O=C1CN(CC[C@@H](CO)NCc2c[nH]c3c(O)ncnc23)S(=O)(=O)N1 | Hypoxanthine-guanine-xanthine phosphoribosyltransferase | enzyme activity, inhibitor | pH 7.4 | > 20 µM |
| Cc1nc(F)ccc1-c1cc(C(=O)NCc2ccc(Cl)c(Cl)c2)ccc1Cn1ccn(C)c1=N | WDR5 | ligand displacement, FP | – | > 5 µM |
| CCCNc1nc2ccccc2n1Cc1ccc(Cl)cc1 | DRD5 | cell-free assay, radioligand | – | 5.66 µM |
| O=C1CN(C[C@@H](CO)NCc2c[nH]c3c(O)nc(O)nc23)S(=O)(=O)N1 | Hypoxanthine-guanine-xanthine phosphoribosyltransferase | enzyme activity, inhibitor | pH 7.4 | > 20 µM |
| CC(C)=CCc1c(O)cc(O)c2c1O[C@H](c1ccc(O)cc1)CC2=O | CYP1B1 | enzyme activity, inhibitor, fluorescence | 15 min, pH 7.4 | 0.17 µM |
| COc1ccc(C2=NN(C3CCCCCC3)C(=O)C3CC=CCC23)cc1-c1ccc(C(=O)N2CCC[C@@H]2C(N)=O)cc1 (mixture of isomers) | PDEB1 | enzyme activity, inhibitor | – | 0.501 µM |
| CCCc1ccc(OCCCCCN2CCC(C)CC2)cc1 | HRH3 | ligand displacement, radioligand | cell membranes | 0.156 µM |
| C[C@H]1[C@H](NC(=O)/C(=N\OC(C)(C)C(=O)O)c2csc(N)n2)C(=O)N1S(=O)(=O)O | SLC10A2 | transporter uptake, inhibitor | – | 1850 µM |
| C#Cc1ccc2cc(-c3ccccc3)c(=O)oc2c1 | CYP1B1 | enzyme activity, inhibitor, fluorescence | 6 min, pH 7.6 | 1.72 µM |
| CN(C(=O)[C@@H]1Cc2ccccc2CN1C(=O)c1ccc(Cl)s1)c1ccc(N2CCCCC2=O)cc1 | Coagulation factor X (F10, Homo sapiens, UniProt P00742) | enzyme activity, inhibitor, absorbance | – | 28 µM |
| CN(C)c1ccc(/C=C/C=C2\CCc3cc(OCCCN4CCCCC4)ccc3C2=O)cc1 | HRH3 | ligand displacement, radioligand | cell membranes | 0.094 µM |
| CCCCN1CCC(COC(=O)c2ccc(N)c(OCF)c2)CC1 | Beta-2 adrenergic receptor (ADRB2, Homo sapiens, UniProt P07550) | cell-free assay, radioligand | – | > 10 µM |
| C#Cc1ccccc1-c1cc(=O)c2ccccc2o1 | CYP1B1 | enzyme activity, inhibitor, fluorescence | 6 min, pH 7.6 | 0.61 µM |
| CN1CCN(CCCOc2ccc(Nc3nccc(N4CCN(C)CC4)n3)cc2)CC1 | HRH3 | ligand displacement, radioligand | cell membranes | 0.646 µM |
| C#Cc1ccc2c(=O)cc(-c3ccccc3)oc2c1 | CYP1B1 | enzyme activity, inhibitor, fluorescence | 6 min, pH 7.6 | 0.42 µM |
| O=c1c(O)c(NC[C@@H](CO)NCc2c[nH]c3c(O)ncnc23)c1=O | Hypoxanthine-guanine-xanthine phosphoribosyltransferase | enzyme activity, inhibitor | pH 7.4 | > 20 µM |

| SMILES | target | test | conditions | Ki |
| --- | --- | --- | --- | --- |
| C#Cc1cccc(-c2cc(=O)c3ccccc3o2)c1 | CYP1B1 | enzyme activity, inhibitor, fluorescence | 6 min, pH 7.6 | 0.16 µM |
| CNC(=C[N+](=O)[O-])NCCSCc1ccc(CN(C)C)o1 | SLC10A2 | transporter uptake, inhibitor | – | 886 µM |
| O=C1CCCc2cc(OCCCN3CCCCC3)ccc21 | HRH3 | ligand displacement, radioligand | cell membranes | 0.068 µM |
| O=C1CN(CC[C@@H](CO)NCc2c[nH]c3c(O)nc(O)nc23)S(=O)(=O)N1 | Hypoxanthine-guanine-xanthine phosphoribosyltransferase | enzyme activity, inhibitor | pH 7.4 | > 20 µM |
| NS(=O)(=O)c1cc2c(cc1Cl)NCNS2(=O)=O | SLC10A2 | transporter uptake, inhibitor | – | 2020 µM |
| COc1cc(O)c(CC=C(C)C)c(O)c1C(=O)/C=C/c1ccc(O)cc1 | CYP1B1 | enzyme activity, inhibitor, fluorescence | 15 min, pH 7.4 | 0.17 µM |
| COc1cc(CNC(=O)c2cccc(CNC3=NCCN3)c2F)cc(OC)c1 | WDR5 | ligand displacement, TR-FRET | – | > 0.033 µM |
| CN(C)c1ccc(/C=C/C=C2\CCc3ccc(OCCCN4CCCCC4)cc3C2=O)cc1 | HRH3 | ligand displacement, radioligand | cell membranes | 0.101 µM |
| COC(=O)C1=C(C)NC(C)=C(C(=O)OC(C)C)C1c1cccc2nonc12 (stereo not drawn) | SLC10A2 | transporter uptake, inhibitor | – | 19.4 µM |
| O=C1c2ccccc2CCN1CCCCN1CCN(c2ccccn2)CC1 | DRD5 | ligand displacement, radioligand | – | 9.36 µM |
| CN1CCN(CC/C=C2/c3ccccc3Sc3ccc(S(=O)(=O)N(C)C)cc32)CC1 | SLC10A2 | transporter uptake, inhibitor | – | 808 µM |
| CN(C)c1ccc(/C=C2\CCc3cc(OCc4ccc(OCCCN5CCCCC5)cc4)ccc3C2=O)cc1 | HRH3 | ligand displacement, radioligand | cell membranes | 0.041 µM |
| C=C[C@H]1C[N@@]2CC[C@H]1C[C@H]2[C@H](O)c1ccnc2ccc(OC)cc12 | SLC10A2 | transporter uptake, inhibitor | – | 223 µM |
| O=c1c(O)c(NCC[C@@H](CO)NCc2c[nH]c3c(O)ncnc23)c1=O | Hypoxanthine-guanine-xanthine phosphoribosyltransferase | enzyme activity, inhibitor | pH 7.4 | > 20 µM |
| NS(=O)(=O)c1cc(C2(O)NC(=O)c3ccccc32)ccc1Cl (stereo not drawn) | SLC10A2 | transporter uptake, inhibitor | – | 707 µM |
| CCCc1ccc(OCCCCCN2CCCCC2)cc1 | HRH3 | ligand displacement, radioligand | cell membranes | 0.048 µM |
| O=C(NCc1cc(Cl)cc(Cl)c1)c1cccc(Cn2ccnc2)c1 | WDR5 | ligand displacement, FP | – | 0.681 µM |
| COc1ccc(C2=NN(C(C)C)C(=O)C3CC=CCC23)cc1-c1ccc(C(=O)N2CCC[C@@H]2C(N)=O)cc1 (mixture of isomers) | PDEB1 | enzyme activity, inhibitor | – | 0.631 µM |
| c1cc2c(cc1OCCCCCN1CCCCCC1)CCC2 | HRH3 | ligand displacement, radioligand | cell membranes | 0.0645 µM |
